According to ChEMBL document CHEMBL4196009, “Novel vitexin-inspired scaffold against leukemia” (Eur J Med Chem, 2018):
Each block holds one compound with its values, some of them ahead of it.

Key:
KOPN-8 [1] = assay: Induction of apoptosis in human KOPN8 cells assessed as viable cells at 10 uM after 24 hrs by Annexin V-FITC/propidium iodide staining-based flow cytometry (reference value: 85.2%); assay type: functional; settings: KOPN-8, 24 h, read-out: Activity
Procedure, shortened: (§1)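 KOPN-8 cells were treated for 24 h, with a DMSO vehicle control and a staurosporine positive control. Cells were stained with FITC-Annexin V and propidium iodide and analysed by flow cytometry. Quadrant gating separated viable, early apoptotic, late apoptotic (Q2) and necrotic populations.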

HepG2 = assay: Antiproliferative activity against human HepG2 cells after 72 hrs by CelTiter-Glo assay; assay type: functional, cell-based; settings: HepG2, 72 h
KOPN-8 [2] = assay: Induction of apoptosis in human KOPN8 cells assessed as early apoptotic cells at 10 uM after 24 hrs by Annexin V-FITC/propidium iodide staining-based flow cytometry (reference value: 0.1%); assay type: functional
Procedure, shortened: (§2)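 KOPN-8 cells treated 24 h alongside a DMSO vehicle and a staurosporine (2.0 µM) positive control. Apoptosis was scored by FITC Annexin V / propidium iodide flow cytometry with quadrant gating (early, late apoptotic). DNA content was measured by PI staining to give the percentage of cells in G0/G1, S and G2/M. Groups were compared by t-test; error bars are SD.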

THLE-2 = assay: Antiproliferative activity against human THLE2 cells after 72 hrs by CelTiter-Glo assay; assay type: cell-based; settings: THLE-2, 72 h
KOPN-8 [3] = assay: Induction of apoptosis in human KOPN8 cells assessed as late apoptotic cells at 10 uM after 24 hrs by Annexin V-FITC/propidium iodide staining-based flow cytometry (reference value: 9.5%); assay type: functional; procedure, shortened: as §1
KOPN-8 [4] = assay: Cell cycle arrest in human KOPN8 cells assessed as accumulation at S phase at 10 uM after 24 hrs by propidium iodide staining-based flow cytometry (reference value: 66.56%); assay type: functional; procedure, shortened: as §2
KOPN-8 [5] = assay: Cell cycle arrest in human KOPN8 cells assessed as accumulation at G0/G1 phase at 10 uM after 24 hrs by propidium iodide staining-based flow cytometry (reference value: 24.77%); assay type: functional; procedure, shortened: as §2
BJ = assay: Antiproliferative activity against human BJ cells after 72 hrs by CelTiter-Glo assay; assay type: cell-based
SUP-B15 [6] = assay: Induction of apoptosis in human SUP-B15 cells assessed as necrotic cells at 10 uM after 24 hrs by Annexin V-FITC/propidium iodide staining-based flow cytometry (reference value: 9.2%); assay type: functional
KOPN-8 [7] = assay: Induction of apoptosis in human KOPN8 cells assessed as necrotic cells at 10 uM after 24 hrs by Annexin V-FITC/propidium iodide staining-based flow cytometry (reference value: 0.2%); assay type: functional; procedure, shortened: as §1
SUP-B15 [8] = assay: Induction of apoptosis in human SUP-B15 cells assessed as early apoptotic cells at 10 uM after 24 hrs by Annexin V-FITC/propidium iodide staining-based flow cytometry (reference value: 0.1%); assay type: functional
SEM cells = assay: Antiproliferative activity against human SEM cells after 72 hrs by CelTiter-Glo assay; assay type: functional, cell-based
SUP-B15 [9] = assay: Induction of apoptosis in human SUP-B15 cells assessed as late apoptotic cells at 10 uM after 24 hrs by Annexin V-FITC/propidium iodide staining-based flow cytometry (reference value: 2.2%); assay type: functional
SUP-B15 [10] = assay: Antiproliferative activity against human SUP-B15 cells after 72 hrs by CelTiter-Glo assay; assay type: functional, cell-based; settings: SUP-B15, 72 h
KOPN-8 [11] = assay: Cell cycle arrest in human KOPN8 cells assessed as accumulation at G2/M phase at 10 uM after 24 hrs by propidium iodide staining-based flow cytometry (reference value: 9.67%); assay type: functional; procedure, shortened: as §2
SUP-B15 [12] = assay: Induction of apoptosis in human SUP-B15 cells assessed as viable cells at 10 uM after 24 hrs by Annexin V-FITC/propidium iodide staining-based flow cytometry (reference value: 82.8%); assay type: functional; settings: SUP-B15, 24 h, read-out: Activity
KOPN-8 [13] = assay: Antiproliferative activity against human KOPN8 cells after 72 hrs by CelTiter-Glo assay; assay type: functional, cell-based; settings: KOPN-8, 72 h
UoC-B1 = assay: Antiproliferative activity against human UOCB1 cells after 72 hrs by CelTiter-Glo assay; assay type: functional, cell-based; settings: UoC-B1, 72 h
KOPN-8 [14] = assay: Induction of apoptosis in human KOPN8 cells assessed as necrotic cells at 2 uM after 24 hrs by Annexin V-FITC/propidium iodide staining-based flow cytometry (reference value: 0.2%); assay type: functional
SUP-B15 [15] = assay: Induction of apoptosis in human SUP-B15 cells assessed as late apoptotic cells at 2 uM after 24 hrs by Annexin V-FITC/propidium iodide staining-based flow cytometry (reference value: 2.2%); assay type: functional
KOPN-8 [16] = assay: Cell cycle arrest in human KOPN8 cells assessed as accumulation at G2/M phase at 2 uM after 24 hrs by propidium iodide staining-based flow cytometry (reference value: 9.67%); assay type: functional
SUP-B15 [17] = assay: Induction of apoptosis in human SUP-B15 cells assessed as early apoptotic cells at 2 uM after 24 hrs by Annexin V-FITC/propidium iodide staining-based flow cytometry (reference value: 0.1%); assay type: functional
MDA-MB-231 [18] = assay: Cell cycle arrest in human MDA-MB-231 cells assessed as accumulation at G2/M phase at 2.5 uM after 24 hrs by propidium iodide staining-based flow cytometry (reference value: 9.38%); assay type: functional
SUP-B15 [19] = assay: Induction of apoptosis in human SUP-B15 cells assessed as viable cells at 2 uM after 24 hrs by Annexin V-FITC/propidium iodide staining-based flow cytometry (reference value: 82.8%); assay type: functional; settings: SUP-B15, 24 h, read-out: Activity
MDA-MB-231 [20] = assay: Cell cycle arrest in human MDA-MB-231 cells assessed as accumulation at S phase at 2.5 uM after 24 hrs by propidium iodide staining-based flow cytometry (reference value: 20.15%); assay type: functional
KOPN-8 [21] = assay: Induction of apoptosis in human KOPN8 cells assessed as viable cells at 2 uM after 24 hrs by Annexin V-FITC/propidium iodide staining-based flow cytometry (reference value: 85.2%); assay type: functional; settings: KOPN-8, 24 h, read-out: Activity
KOPN-8 [22] = assay: Induction of apoptosis in human KOPN8 cells assessed as early apoptotic cells at 2 uM after 24 hrs by Annexin V-FITC/propidium iodide staining-based flow cytometry (reference value: 0.1%); assay type: functional
KOPN-8 [23] = assay: Cell cycle arrest in human KOPN8 cells assessed as accumulation at G0/G1 phase at 2 uM after 24 hrs by propidium iodide staining-based flow cytometry (reference value: 24.77%); assay type: functional
MDA-MB-231 [24] = assay: Cell cycle arrest in human MDA-MB-231 cells assessed as accumulation at G0/G1 phase at 2.5 uM after 24 hrs by propidium iodide staining-based flow cytometry (reference value: 70.47%); assay type: functional
SUP-B15 [25] = assay: Induction of apoptosis in human SUP-B15 cells assessed as necrotic cells at 2 uM after 24 hrs by Annexin V-FITC/propidium iodide staining-based flow cytometry (reference value: 9.2%); assay type: functional
KOPN-8 [26] = assay: Cell cycle arrest in human KOPN8 cells assessed as accumulation at S phase at 2 uM after 24 hrs by propidium iodide staining-based flow cytometry (reference value: 66.56%); assay type: functional
KOPN-8 [27] = assay: Induction of apoptosis in human KOPN8 cells assessed as late apoptotic cells at 2 uM after 24 hrs by Annexin V-FITC/propidium iodide staining-based flow cytometry (reference value: 9.5%); assay type: functional
MDA-MB-231 [28] = assay: Cell cycle arrest in human MDA-MB-231 cells assessed as accumulation at G0/G1 phase at 20 uM after 24 hrs by propidium iodide staining-based flow cytometry (reference value: 70.47%); assay type: functional
MDA-MB-231 [29] = assay: Cell cycle arrest in human MDA-MB-231 cells assessed as accumulation at S phase at 20 uM after 24 hrs by propidium iodide staining-based flow cytometry (reference value: 20.15%); assay type: functional
MDA-MB-231 [30] = assay: Cell cycle arrest in human MDA-MB-231 cells assessed as accumulation at G2/M phase at 20 uM after 24 hrs by propidium iodide staining-based flow cytometry (reference value: 9.38%); assay type: functional

EC50 (HepG2): 11.3 µM
Structure (SMILES): COc1cc(OC)c2c(=O)cc(C(=O)N3CCN(C(=O)OC(C)(C)C)CC3)[nH]c2c1
viability at 10 µM (KOPN-8 [1]): 63.7%
Activity (KOPN-8 [2]): 0.2%
EC50 (THLE-2): 299 µM
Activity (KOPN-8 [3]): 24.9%
Activity (KOPN-8 [4]): 61.36%
Activity (KOPN-8 [5]): 29.78%
EC50 (BJ): 13.8 µM
Activity (SUP-B15 [6]): 11.3%
Activity (KOPN-8 [7]): 0.5%
Activity (SUP-B15 [8]): 0%
EC50 (SEM cells): 47 µM
Activity (SUP-B15 [9]): 3.2%
EC50 (SUP-B15 [10]): 3.98 µM
Activity (KOPN-8 [11]): 8.86%
viability at 10 µM (SUP-B15 [12]): 77.7%
EC50 (KOPN-8 [13]): 6.73 µM

EC50 (HepG2): > 20 µM
Structure (SMILES): COc1ccc(-c2c(Br)c(=O)c3c(OC)cc(OC)cc3n2S(=O)(=O)c2ccc(OC)cc2)cc1
EC50 (THLE-2): 69 µM
Activity (MDA-MB-231 [28]): 70.02%
Activity (MDA-MB-231 [29]): 18.2%
Activity (MDA-MB-231 [30]): 11.79%
EC50 (BJ): 49.7 µM
EC50 (SEM cells): 1.9 µM
EC50 (SUP-B15 [10]): 2.92 µM
EC50 (KOPN-8 [13]): 2.58 µM

Continued, compound first:

Structure (SMILES): O=c1cc(-c2ccc(O)cc2)oc2c([C@@H]3O[C@H](CO)[C@@H](O)[C@H](O)[C@H]3O)c(O)cc(O)c12 [VITEXIN]
EC50 (HepG2): > 43.3 µM
EC50 (THLE-2): 200 µM
EC50 (UoC-B1): > 43.3 µM
EC50 (BJ): > 86.2 µM
EC50 (SEM cells): > 43.3 µM
EC50 (SUP-B15 [10]): 50.7 µM
EC50 (KOPN-8 [13]): > 43.3 µM

Structure (SMILES): COC(=O)c1cc(=O)c2cc(NC(=O)Nc3ccc(Cl)c(C(F)(F)F)c3)ccc2[nH]1
viability at 10 µM (KOPN-8 [1]): 80.7%
EC50 (HepG2): > 6.35 µM
Activity (KOPN-8 [2]): 0.1%
Activity (KOPN-8 [3]): 12.3%
EC50 (UoC-B1): > 6.35 µM
Activity (KOPN-8 [4]): 48.5%
Activity (KOPN-8 [5]): 40.39%
EC50 (BJ): > 12.6 µM
Activity (SUP-B15 [6]): 16.4%
Activity (KOPN-8 [7]): 0.3%
Activity (SUP-B15 [8]): 0.1%
EC50 (SEM cells): > 6.35 µM
Activity (SUP-B15 [9]): 9.3%
EC50 (SUP-B15 [10]): > 12.6 µM
Activity (KOPN-8 [11]): 11.11%
viability at 10 µM (SUP-B15 [12]): 65.5%
EC50 (KOPN-8 [13]): > 6.35 µM

Structure (SMILES): CN[C@@H]1C[C@H]2O[C@@](C)([C@@H]1OC)n1c3ccccc3c3c4c(c5c6ccccc6n2c5c31)C(=O)NC4 [STAUROSPORINE]
Activity (KOPN-8 [14]): 0.1%
Activity (SUP-B15 [15]): 44.2%
Activity (KOPN-8 [16]): 20.08%
Activity (SUP-B15 [17]): 0.2%
Activity (MDA-MB-231 [18]): 6.8%
viability at 2 µM (SUP-B15 [19]): 9.8%
Activity (MDA-MB-231 [20]): 42.21%
viability at 2 µM (KOPN-8 [21]): 0.3%
Activity (KOPN-8 [22]): 0.2%
Activity (KOPN-8 [23]): 49.55%
Activity (MDA-MB-231 [24]): 50.99%
Activity (SUP-B15 [25]): 39.4%
Activity (KOPN-8 [26]): 30.37%
Activity (KOPN-8 [27]): 74.4%
